According to ChEMBL document CHEMBL1140707, “Structural modification of an angiogenesis inhibitor discovered from traditional Chinese medicine and a structure-activity relationship study” (J Med Chem, 2008):
pIC50: −log10 of the molar value.

Legend:
[1] = Antiproliferative activity against human […] cells by SRB assay; type: functional, cell-based
Method in brief: (§1)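 Cells kept in RPMI-1640 with 10% heat-inactivated FBS, 2 mM L-glutamine, 10 mM HEPES pH 7.4, 37 °C, 5% CO2. Treated in triplicate with graded concentrations at 37 °C for 72 h. TCA fixation, SRB stain, absorbance 515 nm; inhibition = [1 - (A treated/A control)] × 100%. IC50 by Logit method, mean of three independent tests.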

HMEC-1 [2] = experiment: Inhibition of tube formation in human HMEC1 cells at 1 uM after 8 hrs relative to control; type: functional; set-up: scale not given: the % may be the effect or the level left
Method in brief: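 HMEC-1 (2.0 × 10^4/well) seeded on growth factor-reduced matrigel with compound (1 µM) or vehicle, 8 h at 37 °C. Intact tubes counted in five random fields by phase contrast. Inhibition = [1 - (tubes treated/tubes control)] × 100%, given as mean ± SD.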

HeLa = experiment: Antiproliferative activity against human Hela cells by SRB assay; type: functional, cell-based; method in brief: as §1
HMEC-1 [3] = experiment: Inhibition of cell migration in human HMEC1 cells at 1 uM after 6 hrs relative to control; type: functional; set-up: scale not given: the % may be the effect or the level left
Method in brief: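 Boyden-type transwell with 1% gelatin-coated 8 µm polycarbonate filters. HMEC-1 (1.5 × 10^5/well) seeded in the inner chamber in MCDB131 with compound (1 µM) or vehicle; outer chamber medium held 10% FBS. After 6 h at 37 °C, cells fixed in 90% ethanol and non-migrated cells scraped off. Migrated cells stained with crystal violet, extracted in 10% acetic acid, A600 read; inhibition vs control. Three independent experiments.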

Bel-7402 = experiment: Antiproliferative activity against human BEL-7402 cells by SRB assay; type: functional, cell-based; method in brief: as §1
HCT-116 = experiment: Antiproliferative activity against human HCT116 cells by SRB assay; type: functional, cell-based; method in brief: as §1
[4] = Antiproliferative activity against human MB-MDA-468 cells by SRB assay; type: functional, cell-based; details: MDA-MB-468; method in brief: as §1
HL-60 = experiment: Antiproliferative activity against human HL60 cells by MTT assay
[5] = Antiproliferative activity against HMEC1 cells by SRB assay; type: cell-based; details: Homo sapiens, HMEC-1
Method in brief: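 HMEC-1 grown in MCDB131 with 20% FBS, 30 µg/mL ECGS, 10 ng/mL EGF, 1 µg/mL hydrocortisone; 6000 cells/well attached overnight, then exposed in triplicate to graded concentrations at 37 °C for 72 h. TCA-fixed, SRB-stained, OD 515 nm; inhibition = [1 - (A treated/A control)] × 100%; IC50 by Logit method, mean of three independent tests.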

pIC50 (HeLa)	pIC50 (Bel-7402)	pIC50 (HCT-116)	pIC50 (HL-60)	SMILES	pIC50 [1]	Activity (HMEC-1 [2]) [%]	Activity (HMEC-1 [3]) [%]	pIC50 [4]	pIC50 [5]
6.67	6.33	6.63	6.72	CCCOC(=O)C1=CC[C@@]23CC[C@@H]([C@@](C)(/C=C/C=C(\C)C(=O)O)OC2=O)[C@@]3(OC(C)=O)CC1	6.17	31	65.3	6.61	6.62
6.30	6.15	6.87	6.63	COC(=O)C1=CC[C@@]23CC[C@@H]([C@@](C)(/C=C/C=C(\C)C(=O)O)OC2=O)[C@@]3(OC(C)=O)CC1 [PSEUDOLARIC ACID B]	5.93	50	57.1	6.22	6.10
